Data as given in PMC6136352 (Journal of Enzyme Inhibition and Medicinal Chemistry, 2018).

Assays:
HL-60 cells = assay: MTT cytotoxicity assay, HL-60; format: cell-based; conditions: Homo sapiens, HL-60, 72 h, read-out: IC50 HL-60
In short: (§1)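 Exponentially growing leukaemia lines were seeded at 1 × 10⁴ cells/well in supplemented RPMI 1640. After 24 h, test compounds were added over a concentration range for 72 h, with adriamycin as positive control. MTT (5 mg/ml stock) was added for 4 h. Plates were spun at 2000 rpm for 20 min, the supernatant replaced by DMSO, and absorbance read at 570 nm. IC50 was fitted; each value is the mean of three independent experiments.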

[1] = cited from earlier work
KG1a cells = assay: MTT cytotoxicity assay, KG1a; format: cell-based, human; conditions: for IC50: Homo sapiens, KG-1a, 72 h, read-out: IC50 KG1a
In short: as §1

[2] = cited from earlier work; remark: listed apart in the source

Row | Compound | IC50 (HL-60 cells) [nM] | solubility [1] | IC50 (KG1a cells) [nM] | stability in acidic and basic conditions [2] | drop of activity against KG1a than that against HL-60 (KG1a cells; ratio of IC50 values) [folds]
1 | C=C1C(=O)O[C@H]2[C@H]1CC/C(C)=C/CC[C@@]1(C)O[C@@H]21 [PTL, Parthenolide] | 3800 ± 1200 | poor solubility | 6100 ± 1800 | instability in both acidic and basic conditions | 
2 | COc1cccc2c1C(=O)c1c(O)c3c(c(O)c1C2=O)C[C@@](O)(C(=O)CO)C[C@@H]3O[C@H]1C[C@H](N)[C@H](O)[C@H](C)O1 [ADR, adriamycin] | 22 ± 5 |  | 750 ± 50 |  | 34
